Results pooled from the literature.
Each line is one published result; the experiments were not run side by side.
Target: Serine/threonine-protein kinase PAK 3 (PAK3, Homo sapiens, UniProt O75914)

Structure (SMILES) | observed | method | tested at | remaining binding [%]
CN(c1nccc(-c2cnn3ncccc23)n1)C1CC1 | binding |  | 1 µM | 100
CC(=O)c1c(NS(C)(=O)=O)c2cc(-c3ccc(Cl)cc3)c(-c3ccc(Cl)cc3Cl)nc2n(C)c1=O | cell-free assay | competition with immobilised ligand | 1 µM | 100
CC1CCCN1c1nccc(-c2cnn3ncccc23)n1 (centres unmarked) | binding |  | 1 µM | 100
O=C(NCC1CCOCC1)c1n[nH]cc1NC(=O)c1c(F)cccc1F | binding | competition with immobilised ligand | 1 µM | 100
COc1cnc(Nc2cccc(S(N)(=O)=O)c2)nc1N1CCN(c2ccccc2)C(=O)C1 | binding | competition with immobilised ligand | 1 µM | 75
c1cnn2ncc(-c3ccnc(N4CCC45COC5)n3)c2c1 | binding |  | 1 µM | 88
O=C(c1ccc(Nc2nccc(-c3cc4ccccc4s3)n2)cc1)N1CCC(N2CCCC2)CC1 | binding | competition with immobilised ligand | 1 µM | 39
C[C@H](c1cccc(C#N)c1)n1cc(Cl)cc(C(N)=O)c1=N | cell-free assay | competition with immobilised ligand | 1 µM | 88
COc1cnc(Nc2cccc(S(N)(=O)=O)c2)nc1N1CCN(c2ccccc2)CC1 | binding | competition with immobilised ligand | 1 µM | 100
C[C@H]1CCN(c2nccc(-c3cnn4ncccc34)n2)C1 | binding |  | 1 µM | 94
CN([C@@H]1CCc2c(CC(=O)O)c3ccccc3n2C1)S(=O)(=O)c1ccc(F)cc1 | cell-free assay | competition with immobilised ligand | 1 µM | 98
Cc1cnn2ncc(-c3ccnc(N(C)C)n3)c2c1 | binding |  | 1 µM | 100
FC(F)(F)Oc1cccc(-c2cnc3ccc(-c4ccncc4)nn23)c1 | cell-free assay | competition with immobilised ligand | 5 µM | 100
Cc1c(NC(=O)c2cc(C(N)=O)nc3cc(F)ccc23)c(C(F)(F)F)nn1Cc1ccc(C(C)(C)C)cc1 | cell-free assay | competition with immobilised ligand | 1 µM | 100
CN(C)c1nccc(-c2cnc3ncccn23)n1 | binding |  | 1 µM | 100
O=C(c1ccc(Nc2ncc(Cl)c(-c3cc4ccccc4s3)n2)cc1)N1CCC(N2CCCC2)CC1 | binding | competition with immobilised ligand | 1 µM | 8.4
CSc1cccnc1N1CCN(Cc2nc3ccccc3[nH]2)CC1 | cell-free assay | competition with immobilised ligand | 1 µM | 87
O=C(NCCCN1CCOCC1)c1ccc(Nc2nccc(-c3cc4ccccc4s3)n2)cc1 | binding | competition with immobilised ligand | 1 µM | 71
CC(=O)Nc1c(C(C)=O)c(=O)n(C)c2nc(-c3ccc(Cl)cc3Cl)c(-c3ccc(Cl)cc3)cc12 | cell-free assay | competition with immobilised ligand | 1 µM | 100
CCN1CCN(Cc2ccc(C(=O)Nc3ccc(C)c(Oc4ccc5c(c4)CC(=O)N5)c3)cc2C(F)(F)F)CC1 | binding | competition with immobilised ligand | 1 µM | 98
